ChEMBL document CHEMBL1671676, “In vitro activity of nemonoxacin, a novel nonfluorinated quinolone, against 2,440 clinical isolates” (2009)
In brackets after ≈: the same amount, converted by molar mass.

How the values were obtained:
Assay type in all cases: functional
Enterobacter cloacae [1] = test: Antibacterial activity against Enterobacter cloacae assessed as percent cumulative susceptible isolates at minimum inhibitory concentration of 2 ug/ml by CLSI broth microdilution method; parameters: scale not given: the % may be the effect or the level left
[2] = tested on: Stenotrophomonas maltophilia; test: Antibacterial activity against Stenotrophomonas maltophilia assessed as percent cumulative susceptible isolates at minimum inhibitory concentration of 8 ug/ml by CLSI broth microdilution method; parameters: scale not given: the % may be the effect or the level left
Acinetobacter baumannii [3] = test: Antibacterial activity against Acinetobacter baumannii assessed as percent cumulative susceptible isolates at minimum inhibitory concentration of 0.06 ug/ml by CLSI broth microdilution method; parameters: scale not given: the % may be the effect or the level left
Pseudomonas aeruginosa [4] = test: Antibacterial activity against Pseudomonas aeruginosa assessed as percent cumulative susceptible isolates at minimum inhibitory concentration of 0.06 ug/ml by CLSI broth microdilution method; parameters: scale not given: the % may be the effect or the level left
Acinetobacter baumannii [5] = test: Antibacterial activity against Acinetobacter baumannii by CLSI M7-A7 broth microdilution method
Staphylococcus aureus [6] = test: Antibacterial activity against methicillin-susceptible Staphylococcus aureus by CLSI M7-A7 broth microdilution method
Outline: (§1)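 Broth microdilution per CLSI guidelines on clinical isolates, using panels of doubling drug dilutions in cation-adjusted Mueller-Hinton broth with 5% lysed horse blood. MIC read per CLSI, and cumulative percentage of isolates inhibited at each concentration tabulated.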

Staphylococcus aureus [7] = test: Antibacterial activity against methicillin-susceptible Staphylococcus aureus assessed as percent cumulative susceptible isolates at minimum inhibitory concentration of 0.03 ug/ml by CLSI broth microdilution method; parameters: scale not given: the % may be the effect or the level left
Escherichia coli [8] = test: Antibacterial activity against Escherichia coli assessed as percent cumulative susceptible isolates at minimum inhibitory concentration of 0.03 ug/ml by CLSI broth microdilution method; parameters: scale not given: the % may be the effect or the level left
Proteus mirabilis [9] = test: Antibacterial activity against Proteus mirabilis assessed as percent cumulative susceptible isolates at minimum inhibitory concentration of 1 ug/ml by CLSI broth microdilution method; parameters: scale not given: the % may be the effect or the level left
Enterococcus faecalis [10] = test: Antibacterial activity against Enterococcus faecalis assessed as percent cumulative susceptible isolates at minimum inhibitory concentration of 0.5 ug/ml by CLSI broth microdilution method; parameters: scale not given: the % may be the effect or the level left
Enterococcus faecium [11] = test: Antibacterial activity against Enterococcus faecium assessed as percent cumulative susceptible isolates at minimum inhibitory concentration of 0.06 ug/ml by CLSI broth microdilution method; parameters: scale not given: the % may be the effect or the level left
Streptococcus pneumoniae = test: Antibacterial activity against penicillin-resistant Streptococcus pneumoniae by CLSI M7-A7 broth microdilution method; outline: as §1
Klebsiella oxytoca = test: Antibacterial activity against Klebsiella oxytoca assessed as percent cumulative susceptible isolates at minimum inhibitory concentration of 1 ug/ml by CLSI broth microdilution method; parameters: scale not given: the % may be the effect or the level left
Staphylococcus aureus [12] = test: Antibacterial activity against non-levofloxacin susceptible Staphylococcus aureus assessed as percent cumulative susceptible isolates at minimum inhibitory concentration of […] by CLSI broth microdilution method; parameters: scale not given: the % may be the effect or the level left
[13] = tested on: Staphylococcus epidermidis; test: Antibacterial activity against methicillin-susceptible Staphylococcus epidermidis assessed as percent cumulative susceptible isolates at minimum inhibitory concentration of 1 ug/ml by CLSI broth microdilution method; parameters: scale not given: the % may be the effect or the level left
Staphylococcus aureus [14] = test: Antibacterial activity against methicillin-susceptible Staphylococcus aureus assessed as percent cumulative susceptible isolates at minimum inhibitory concentration of […] by CLSI broth microdilution method; parameters: scale not given: the % may be the effect or the level left
Staphylococcus aureus [15] = test: Antibacterial activity against methicillin-resistant Staphylococcus aureus assessed as percent cumulative susceptible isolates at minimum inhibitory concentration of 2 ug/ml by CLSI broth microdilution method; parameters: scale not given: the % may be the effect or the level left
Escherichia coli [16] = test: Antibacterial activity against Escherichia coli assessed as percent cumulative susceptible isolates at minimum inhibitory concentration of <=[…] by CLSI broth microdilution method; parameters: scale not given: the % may be the effect or the level left
Staphylococcus aureus [17] = test: Antibacterial activity against non-levofloxacin susceptible Staphylococcus aureus assessed as percent cumulative susceptible isolates at minimum inhibitory concentration of 2 ug/ml by CLSI broth microdilution method; parameters: scale not given: the % may be the effect or the level left
[18] = Ratio of fAUC (0 to 24 hrs) in in vitro PK/PD model at 750 mg to MIC for Streptococcus pneumoniae
Escherichia coli [19] = test: Antibacterial activity against Escherichia coli assessed as percent cumulative susceptible isolates at minimum inhibitory concentration of 256 ug/ml by CLSI broth microdilution method; parameters: scale not given: the % may be the effect or the level left
Enterococcus faecalis [20] = test: Antibacterial activity against Enterococcus faecalis assessed as percent cumulative susceptible isolates at minimum inhibitory concentration of 128 ug/ml by CLSI broth microdilution method; parameters: scale not given: the % may be the effect or the level left
Staphylococcus aureus [21] = test: Antibacterial activity against community-associated methicillin-resistant Staphylococcus aureus assessed as percent cumulative susceptible isolates at minimum inhibitory concentration of 0.5 ug/ml by CLSI broth microdilution method; parameters: scale not given: the % may be the effect or the level left
Enterococcus faecalis [22] = test: Antibacterial activity against Enterococcus faecalis by CLSI M7-A7 broth microdilution method
Enterococcus faecium [23] = test: Antibacterial activity against Enterococcus faecium assessed as percent cumulative susceptible isolates at minimum inhibitory concentration of […] by CLSI broth microdilution method; parameters: scale not given: the % may be the effect or the level left
Pseudomonas aeruginosa [24] = test: Antibacterial activity against Pseudomonas aeruginosa assessed as percent cumulative susceptible isolates at minimum inhibitory concentration of 4 ug/ml by CLSI broth microdilution method; parameters: scale not given: the % may be the effect or the level left
Proteus mirabilis [25] = test: Antibacterial activity against Proteus mirabilis assessed as percent cumulative susceptible isolates at minimum inhibitory concentration of […] by CLSI broth microdilution method; parameters: scale not given: the % may be the effect or the level left
Staphylococcus aureus [26] = test: Antibacterial activity against community-associated methicillin-resistant Staphylococcus aureus by CLSI M7-A7 broth microdilution method
Outline: (§2)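 Clinical isolates tested by CLSI broth microdilution using 96-well panels of doubling drug dilutions in cation-adjusted Mueller-Hinton broth with 5% lysed horse blood. MIC was read from these panels. Panel quality control used CLSI ATCC strains, including S. pneumoniae 49619, S. aureus 29213, E. faecalis 29212 and E. coli 25922. Cumulative percentages of isolates were tabulated at each MIC.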

Staphylococcus aureus [27] = test: Antibacterial activity against hospital-associated methicillin-resistant Staphylococcus aureus assessed as percent cumulative susceptible isolates at minimum inhibitory concentration of 2 ug/ml by CLSI broth microdilution method; parameters: scale not given: the % may be the effect or the level left; outline: as §2
Staphylococcus aureus [28] = test: Antibacterial activity against non-levofloxacin susceptible Staphylococcus aureus assessed as percent cumulative susceptible isolates at minimum inhibitory concentration of 0.5 ug/ml by CLSI broth microdilution method; parameters: scale not given: the % may be the effect or the level left
[29] = Ratio of fAUC (0 to 24 hrs) in in vitro PK/PD model at 750 mg to MIC for Staphylococcus aureus
Pseudomonas aeruginosa [30] = test: Antibacterial activity against Pseudomonas aeruginosa assessed as percent cumulative susceptible isolates at minimum inhibitory concentration of 128 ug/ml by CLSI broth microdilution method; parameters: scale not given: the % may be the effect or the level left
[31] = Ratio of fAUC (0 to 24 hrs) in in vitro PK/PD model at 750 mg to MIC for Staphylococcus epidermidis
Staphylococcus aureus [32] = test: Antibacterial activity against methicillin-resistant Staphylococcus aureus assessed as percent cumulative susceptible isolates at minimum inhibitory concentration of 0.5 ug/ml by CLSI broth microdilution method; parameters: scale not given: the % may be the effect or the level left
Staphylococcus aureus [33] = test: Antibacterial activity against methicillin-susceptible Staphylococcus aureus assessed as percent cumulative susceptible isolates at minimum inhibitory concentration of 2 ug/ml by CLSI broth microdilution method; parameters: scale not given: the % may be the effect or the level left
Staphylococcus aureus [34] = test: Antibacterial activity against hospital-associated methicillin-resistant Staphylococcus aureus assessed as percent cumulative susceptible isolates at minimum inhibitory concentration of 0.5 ug/ml by CLSI broth microdilution method; parameters: scale not given: the % may be the effect or the level left
Enterobacter cloacae [35] = test: Antibacterial activity against Enterobacter cloacae assessed as percent cumulative susceptible isolates at minimum inhibitory concentration of 0.5 ug/ml by CLSI broth microdilution method; parameters: scale not given: the % may be the effect or the level left

For C[C@H]1COc2c(N3CCN(C)CC3)c(F)cc3c(=O)c(C(=O)O)cn1c23.C[C@H]1COc2c(N3CCN(C)CC3)c(F)cc3c(=O)c(C(=O)O)cn1c23.O [LEVOFLOXACIN], the Activity (Enterobacter cloacae [1]) was 93.1%, the Activity [2] was 92.3% and the Activity (Acinetobacter baumannii [3]) was 6.7%. It also gave an Activity (Pseudomonas aeruginosa [4]) of 2.2%.

For COc1c(N2C[C@@H](C)C[C@H](N)C2)ccc2c(=O)c(C(=O)O)cn(C3CC3)c12 [NEMONOXACIN], the MIC90 (Acinetobacter baumannii [5]) was 1 µg/mL (≈ 2.69 µM), the MIC90 (Staphylococcus aureus [6]) was 0.12 µg/mL (≈ 0.323 µM) and the Activity (Staphylococcus aureus [7]) was 71.9%. For the same molecule, the Activity (Escherichia coli [8]) was 1.5%, the Activity (Proteus mirabilis [9]) was 75.8% and the Activity (Enterococcus faecalis [10]) was 70.4%. It also gave an Activity (Enterococcus faecium [11]) of 7.9%, an MIC90 (Streptococcus pneumoniae) of 0.03 µg/mL (≈ 0.0808 µM) and an Activity (Klebsiella oxytoca) of 100%. It also gave an Activity (Staphylococcus aureus [12]) of 8.9%, an Activity [13] of 95.3% and an Activity (Staphylococcus aureus [14]) of 30.5%. The Activity (Staphylococcus aureus [15]) was 37.8%, the Activity (Escherichia coli [16]) was 0.2% and the Activity (Staphylococcus aureus [17]) was 36.1%. The RatioAUC/MIC [18] was over 393, the Activity (Escherichia coli [19]) was 99.7% and the Activity (Enterococcus faecalis [20]) was 100%. For the same molecule, the Activity (Staphylococcus aureus [21]) was 92%, the MIC90 (Enterococcus faecalis [22]) was 1 µg/mL (≈ 2.69 µM) and the Activity (Enterococcus faecium [23]) was 28.9%. For the same molecule, the Activity (Pseudomonas aeruginosa [24]) was 78.1%, the Activity (Proteus mirabilis [25]) was 24.2% and the MIC50 (Staphylococcus aureus [26]) was 0.25 µg/mL (≈ 0.673 µM). The MIC90 (Staphylococcus aureus [26]) was 0.5 µg/mL (≈ 1.35 µM), the Activity (Staphylococcus aureus [27]) was 22.2% and the Activity (Staphylococcus aureus [28]) was 19%. The RatioAUC/MIC [29] was 393, the Activity (Pseudomonas aeruginosa [30]) was 97.8% and the RatioAUC/MIC [31] was 98. For the same molecule, the Activity (Staphylococcus aureus [32]) was 24.4%, the Activity (Staphylococcus aureus [33]) was 96% and the Activity (Staphylococcus aureus [34]) was 5.1%. It also gave an Activity (Enterobacter cloacae [35]) of 90.3%.
